“Also recorded” adds a separate entry of the source. *1 amine or outer side, *2 acyl side, *3 side chain or, on linkers, in order; H or OH if unused. Where a SMILES comes first, the peptide text is derived from it. Side-chain parts run from the residue outwards. [ ]: non-standard residue; d: D form. The star is where a group is joined. Ethylenediamine = C(CN[*:2])N[*:1]; Hyp = O=C(O)[C@@H]1C[C@@H](O)CN1; Phg = N[C@H](C(=O)O)c1ccccc1; CO = O=C([*:1])[*:2]; Bn = c1ccc(C*)cc1
Experiments:
[1] = test system: human sst3; details: cited from earlier work; for IC50: read-out: IC50, binding affinity to sst3, human sst3, mean ± SEM
[2] = compared with octreotide; cited from earlier work
[3] = Blood glucose levels after a single subcutaneous dose in healthy volunteers; type: in vivo, human
Procedure, shortened: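 Healthy males aged 18–40 received one s.c. dose (1–1200 μg) or placebo between 8 and 9 am, about 1 h after a light standardized meal. Blood glucose was measured by the central standard laboratory panel at these times: pre-breakfast before dosing; before and 60 min after a standard lunch on Day –1 and Day 1; 2 h post-dose; and 23 h post-dose on Day 2.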

[4] = test system: GHRH-stimulated GH secretion; assay: GHRH stimulation test, GH suppression in healthy volunteers; type: in vivo, human; details: for Emax, maximum GH reduction: value ± standard error
Procedure, shortened: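 The GHRH stimulation test ran on Day –1 and Day 1. A 1 μg/kg GHRH bolus was given about 3 h after the s.c. dose. Plasma GH was sampled at −60 and 0 min and up to 120 min after GHRH, and measured by chemiluminescence assay (LLOQ 0.06 ng/mL).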

[5] = test system: human sst5; details: cited from earlier work; for IC50: read-out: IC50, binding affinity to sst5, human sst5, mean ± SEM
[6] = test system: human sst4; details: read-out: IC50, binding affinity to sst4, mean ± SEM; cited from earlier work
[7] = test system: human sst2; details: cited from earlier work; for IC50: read-out: IC50, binding affinity to sst2, human sst2, mean ± SEM
[8] = test system: human sst1; details: cited from earlier work; for IC50: read-out: IC50, binding affinity to sst1, human sst1, mean ± SEM
[9] = Plasma pharmacokinetics after a single subcutaneous dose in healthy volunteers; type: in vivo, human
Procedure, shortened: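 Single s.c. dose in healthy males. Blood was drawn by venipuncture or forearm cannula up to 144 h post-dose and centrifuged to plasma. Drug was quantified by validated radioimmunoassay (LLOQ 0.03 ng/mL); values below the LLOQ were set to zero. Parameters came from non-compartmental analysis, reported as median (range) for tmax and mean ± SD otherwise. Dose proportionality was tested by a log-dose versus log-parameter linear model.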

[10] = Safety and tolerability of a single subcutaneous dose in healthy volunteers; type: in vivo, human
Procedure, shortened: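 Randomized, double-blind, placebo-controlled ascending single s.c. doses; cohorts had 4–8 active and 2 placebo subjects. Subjects were confined from about 36 h pre-dose until 48-h safety results were available, with follow-up over 7 days. AEs came from self-report, investigator questioning, examination or laboratory tests. Laboratory abnormalities counted as AEs only if symptomatic or treated. SAEs were recorded until 4 weeks after the trial. Laboratory tests were run centrally, with descriptive statistics.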

[11] = male, human, plasma, sc, 2.5 ug
[12] = male, human, plasma, sc, 100 ug
[13] = male, human, plasma, sc, 200 ug
[14] = male, human, plasma, sc, 300 ug
[15] = male, human, plasma, sc, 600 ug
[16] = male, human, plasma, sc, 1200 ug
[17] = single s.c. dose, across dose levels, healthy male volunteers
[18] = single s.c. dose 1200 μg, n = 6

In the case of `NCCCC[C@@H]1NC(=O)[C@@H](Cc2c[nH]c3ccccc23)NC(=O)[C@H](c2ccccc2)NC(=O)[C@@H]2C[C@@H](OC(=O)NCCN)CN2C(=O)[C@H](Cc2ccccc2)NC(=O)[C@H](Cc2ccc(OCc3ccccc3)cc2)NC1=O` [Pasireotide] (cyclo([Hyp]([CO-Ethylenediamine])[Phg][dW]KY(Bn)F)), the “higher binding affinity for sst3 compared with octreotide” value ([1]; ratio versus octreotide) is given as 5 fold, the metabolic stability [2] is given as “greater metabolic stability than octreotide” and the glucose values ([3]; all dose groups, twenty-three hours after the injection) is given as “normal for all groups”. The blood glucose levels ([3]; doses between 200 μg and 1200 μg, 2–6 hours after administration, resolved by 23 hours post-dosing) was “Transient elevations in blood glucose levels”, the glucose levels ([3]; single s.c. dose 600 μg and 1200 μg, six hours after administration) was “higher than those of placebo recipients” and the “Emax, maximum GH reduction” value ([4]; non-linear Emax model for GH AUC ratio versus Cavg) was 0.99 ± 0.03. The “Emax, maximum GH reduction” value ([4]; non-linear Emax model for GH AUC ratio versus dose) was 1.00 ± 0.00, the GH suppression ([4]; single pasireotide doses between 200 μg and 1200 μg s.c.) was 79%–96% and the “decrease in GH AUC2h” value ([4]; single s.c. dose 30–100 μg) was “approximately 45%”. The “reduction in GH AUC2h” value ([4]; single s.c. doses between 1 μg and 10 μg) was “No reduction”, the “higher binding affinity for sst5 than endogenous somatostatin” value ([5]; ratio versus endogenous somatostatin) was 2 fold and the “higher binding affinity for sst5 compared with octreotide” value ([5]; ratio versus octreotide) was 39 fold. For the same molecule, the IC50 [5] was 0.16 ± 0.01 nM, the IC50 [6] was over 1000 nM and the “lower affinity for sst2 compared with octreotide” value ([7]; ratio versus octreotide) was 2.6 times. The IC50 [7] was 1 ± 0.1 nM, the “higher binding affinity for sst1 compared with octreotide” value ([8]; ratio versus octreotide) was 30 fold and the IC50 [8] was 9.3 ± 0.1 nM. For the same molecule, the AUC(0-t) [9, 11] was 0.11 ± 0.09 ng·h/mL, the Cmax [9, 11] was 0.06 ± 0.01 ng/mL and the Tmax [9, 11] was 15 min. For the same molecule, the AUC(0-t) ([9]; male, human, plasma, sc, 10 ug) was 0.66 ± 0.25 ng·h/mL, the Cmax ([9]; male, human, plasma, sc, 10 ug) was 0.24 ± 0.06 ng/mL and the Tmax ([9]; male, human, plasma, sc, 10 ug) was 15 min. The Vd/F ([9]; male, human, plasma, sc, 10 ug) was 38.1 L, the AUC(0-t) ([9]; male, human, plasma, sc, 30 ug) was 2.78 ± 1.02 ng·h/mL and the Cmax ([9]; male, human, plasma, sc, 30 ug) was 0.72 ± 0.17 ng/mL. It also gave a Tmax ([9]; male, human, plasma, sc, 30 ug) of 15 min, a Vd/F ([9]; male, human, plasma, sc, 30 ug) of 105 ± 5.7 L and a half-life ([9]; male, human, plasma, sc, 30 ug) of 444 ± 132 min. It also gave an AUC(0-inf) [9, 12] of 9.59 ± 2.44 ng·h/mL, an AUC(0-t) [9, 12] of 9.1 ± 2.37 ng·h/mL and a CL/F [9, 12] of 183 mL/min. For the same molecule, the Cmax [9, 12] was 2.23 ± 0.45 ng/mL, the Tmax [9, 12] was 30 min and the Vd/F [9, 12] was 131 ± 41 L. For the same molecule, the AUC(0-inf) [9, 13] was 17.5 ± 3.82 ng·h/mL, the AUC(0-t) [9, 13] was 16.8 ± 3.65 ng·h/mL and the CL/F [9, 13] was 198 mL/min. For the same molecule, the Cmax [9, 13] was 3.73 ± 0.9 ng/mL, the Tmax [9, 13] was 22.8 min and the Vd/F [9, 13] was 162 ± 33.9 L. The AUC(0-inf) [9, 14] was 27.1 ± 6.98 ng·h/mL, the AUC(0-t) [9, 14] was 26 ± 6.87 ng·h/mL and the CL/F [9, 14] was 198 mL/min. The Cmax [9, 14] was 4.71 ± 1.79 ng/mL, the Tmax [9, 14] was 22.8 min and the Vd/F [9, 14] was 180 ± 44.3 L. It also gave an AUC(0-inf) [9, 15] of 78.6 ± 12.3 ng·h/mL, an AUC(0-t) [9, 15] of 75.6 ± 11.2 ng·h/mL and a CL/F [9, 15] of 130 mL/min. It also gave a Cmax [9, 15] of 15.6 ± 3.25 ng/mL, a Tmax [9, 15] of 30 min and a Vd/F [9, 15] of 464 ± 440 L. For the same molecule, the AUC(0-inf) [9, 16] was 93.6 ± 13.6 ng·h/mL, the AUC(0-t) [9, 16] was 90.4 ± 13.2 ng·h/mL and the CL/F [9, 16] was 218 mL/min. It also gave a Cmax [9, 16] of 22.2 ± 5.53 ng/mL, a Tmax [9, 16] of 30 min and a Vd/F [9, 16] of 1190 ± 1570 L. The half-life [9, 16] was 546 ± 126 min, the “partial AUC in the γ phase as contribution to total AUC∞” value ([9]; single s.c. dose, 600 μg and 1200 μg, healthy male volunteers) was under 15% and the Tmax [9, 17] was 15 to 30 min. For the same molecule, the “t½,β (effective elimination half-life), mean” value [9, 17] was 420 to 660 min, the “Vz/F, mean value” ([9]; single s.c. dose, low doses (10 μg), healthy male volunteers) was 40 L and the “AEs considered related to the study drug” value ([10]; observed in the 1200 μg dose group only, of a total of 12 AEs in the study) was “eight”. The increased lipase level ([10]; one subject, single s.c. dose 10 μg, 48 hours post-dose, normal range 23–300 U/L) was 523 U/L, the “subjects who experienced at least one AE” value [10, 18] was 6 subjects and the “subjects who experienced nausea” value [10, 18] was “five”. For the same molecule, the “deaths, serious adverse events, clinically significant changes in laboratory values, vital signs or ECG” value ([10]; single s.c. dose 1–1200 μg, any dose, healthy male volunteers) was “no serious adverse events observed at any dose; also recorded: no reports of death, SAEs, or clinically significant changes in laboratory values, vital signs or ECG parameters”, the tolerability ([10]; single s.c. dose 1–1200 μg, healthy male volunteers) was “generally well tolerated” and the maximum tolerable dose ([10]; single s.c. dose, tested range 1–1200 μg, healthy male volunteers) was “not established within the tested range”.
For Lanreotide [reference compound], the IC50 [1] is listed as 14 ± 9 nM, the IC50 [5] is listed as 17 ± 5 nM and the IC50 [6] is listed as 230 ± 40 nM. The IC50 [7] was 0.54 ± 0.08 nM and the IC50 [8] was 180 ± 20 nM.
In the case of Octreotide [reference compound], the IC50 [1] is given as 7.1 ± 1.4 nM, the IC50 [5] is given as 6.3 ± 1 nM and the IC50 [6] is given as over 1000 nM. For the same molecule, the IC50 [7] was 0.38 ± 0.08 nM and the IC50 [8] was 280 ± 80 nM.

— article PMC3346155 (Drug Design, Development and Therapy, 2012)
